Test results reported in ChEMBL document CHEMBL5252676, “Dimeric polyphenols to pave the way for new antimalarial drugs” (RSC Med Chem, 2023).
≈ marks a conversion by molar mass, not a printed value.

Columns and labels:
[1] = Selectivity index, ratio of IC50 for cytotoxicity against HUVEC cells to IC50 for antiplasmodial activity against chloroquine-sensitive Plasmodium falciparum 3D7; type: toxicity, cell-based; settings: human, read-out: Ratio IC50
[2] = Cytotoxicity against HUVEC cells assessed as inhibition of cell growth incubated for 48 hrs by fluorescence based assay; type: toxicity; settings: human
Procedure, shortened: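 HUVEC in EGM-2, at most 10 passages, seeded at 2.5 × 10⁴ cells/well and grown 24 h at 37 °C. Six 2-fold concentrations in triplicate (DMSO max 0.5%) for 48 h. PrestoBlue for 2–3 h, fluorescence 560–590 nm, growth compared with untreated cells. n = 3 separate tests.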

[3] = Hemolytic activity in RBC (unknown origin) assessed as hemolysis at 100 ug/ml incubated for 1 hrs by absorbance based microplate reader analysis relative to control; type: toxicity, cell-based, Erythrocyte; settings: red blood cells, at 100 µg/mL, read-out: Activity
Procedure, shortened: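 Human A⁺/O⁺ RBC, 10% v/v in PBS, exposed to compound at 100 μg mL⁻¹ final (DMSO < 1%), in duplicate, stirred 1 h at RT. Centrifuged, supernatant OD₅₅₀ read. % lysis = (sample − PBS)/(1% Triton X-100 − PBS) × 100.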

[4] = test system: Plasmodium falciparum; assay: Antiplasmodial activity against chloroquine-sensitive Plasmodium falciparum 3D7 assessed as intraerythrocytic growth inhibition; type: functional, organism-based
Procedure, shortened: (§1)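 Asexual intraerythrocytic P. falciparum cultured at 37 °C in RPMI with glucose, hypoxanthine, gentamycin and 10% pooled human A+/O+ serum. DMSO stocks of 5–10 mg mL⁻¹ diluted in RPMI, final DMSO at most 1%. Eight two-fold dilutions tested in three consecutive assays. Growth read as Plasmodium lactate dehydrogenase activity at 650 nm against parasitized RBC (100%) and free RBC (0%). IC50 in triplicate; artemisinin and quinine as controls.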

[5] = test system: Plasmodium falciparum; assay: Antiplasmodial activity against chloroquine-resistant Plasmodium falciparum FcB1 assessed as intraerythrocytic growth inhibition; type: functional, organism-based; procedure, shortened: as §1
[6] = test system: Plasmodium falciparum; assay: Antiplasmodial activity against multidrug-resistant Plasmodium falciparum W2 assessed as intraerythrocytic growth inhibition; type: functional, organism-based; procedure, shortened: as §1
[7] = Aqueous solubility of compound assessed as Cmax incubated for 3 days by UV spectrophotometer based shake-flask method; type: physicochemical; settings: water (aqueous); time 3 day; read-out: Cmax
Procedure, shortened: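 Shake-flask: excess solid stirred overnight in MilliQ water at RT (~25 °C), filtered 0.45 μm, diluted, absorbance read at the λmax from a UV scan. Quantified against a 3-point calibration curve (R² > 0.95). Fresh saturated solutions were made on 3 consecutive days.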

| Structure (SMILES) | selectivity ratio [1] | IC50 at 48 h [2] | hemolysis at 1 h, 100 ug/ml [3] | IC50 [4] | IC50 [5] | IC50 [6] | solubility thermodynamic at 72 h [7] |
| --- | --- | --- | --- | --- | --- | --- | --- |
| O=C(Nc1cccc(OC(=O)c2cc(O)c(O)c(O)c2)c1)c1cc(O)c(O)c(O)c1 | 6 | 54 µM | < 1% | 2.1 µM | 3.7 µM | 3.4 µM | 300 µM (≈ 124 µg/mL) |
| C=C[C@H]1CN2CC[C@H]1C[C@H]2[C@H](O)c1ccnc2ccc(OC)cc12 [QUININE] | – | – | < 1% | 0.6 µM | – | – | – |
| O=C(OCCCOC(=O)c1cc(O)c(OCc2ccc3ccccc3c2)c(O)c1)c1cc(O)c(OCc2ccccc2)c(O)c1 | 5 | 6.9 µM | < 1% | 0.9 µM | 0.9 µM | 0.4 µM | – |
| COCOc1cc(C(=O)OCCCOC(=O)c2cc(OCOC)c(OCc3ccccc3)c(OCOC)c2)cc(OCOC)c1OCc1ccccc1 | – | – | < 1% | 4.5 µM | – | – | 3 µM (≈ 2.21 µg/mL) |
| O=C(OCCCOC(=O)c1cc(O)c(OCc2ccc3ccccc3c2)c(O)c1)c1cc(O)c(OCc2ccc3ccccc3c2)c(O)c1 | 2.4 | 9.7 µM | < 1% | 4 µM | 1.1 µM | 1.8 µM | – |
| O=C(OCCCOC(=O)c1cc(O)c(O)c(O)c1)c1cc(O)cc(O)c1 | > 21 | – | < 1% | 4.6 µM | 3.8 µM | 3.6 µM | 1200 µM (≈ 437 µg/mL) |
| O=C(OCCCOC(=O)c1ccccc1)c1ccccc1 | – | – | < 1% | > 352 µM | – | – | 7 µM (≈ 1.99 µg/mL) |
| C[C@@H]1CC[C@H]2[C@@H](C)C(=O)O[C@@H]3O[C@@]4(C)CC[C@@H]1[C@]32OO4 [ARTEMISININ] | – | – | < 1% | 0.013 µM | 17 µM | – | – |
| COCOc1cc(C(=O)OCCCOC(=O)c2cc(OCOC)c(OCc3ccc4ccccc4c3)c(OCOC)c2)cc(OCOC)c1OCc1ccccc1 | – | – | < 1% | 21 µM | – | – | – |
| O=C(OCCCOC(=O)c1cc(O)c(O)c(O)c1)c1ccc(O)c(O)c1 | 41 | 84 µM | < 1% | 5.5 µM | 4.9 µM | 7.6 µM | 280 µM (≈ 102 µg/mL) |
| O=C(OCCCOC(=O)c1cc(O)c(OCCO)c(O)c1)c1cc(O)c(O)c(O)c1 | > 14 | > 118 µM | < 1% | 20 µM | 4.3 µM | 7.6 µM | – |
| O=C(OCCCOC(=O)c1cc(O)c(O)c(O)c1)c1ccccc1 | 3 | 78 µM | < 1% | 27 µM | 11 µM | 13 µM | 600 µM (≈ 199 µg/mL) |
| O=C(Nc1ccc(OC(=O)c2cc(O)c(O)c(O)c2)cc1)c1cc(O)c(O)c(O)c1 | > 13 | > 121 µM | < 1% | 3.9 µM | 3.1 µM | 2.9 µM | 66 µM (≈ 27.3 µg/mL) |
| O=C(OCCCOC(=O)c1cc(O)c(OCCOCc2ccccc2)c(O)c1)c1cc(O)c(OCCOCc2ccccc2)c(O)c1 | 5 | 15 µM | < 1% | 3.2 µM | – | – | – |
| O=C(OCCCOC(=O)c1ccc(O)c(O)c1)c1ccc(O)c(O)c1 | > 42 | > 144 µM | < 1% | 9 µM | – | – | 33 µM (≈ 11.5 µg/mL) |
